According to ChEMBL document CHEMBL1130120, “N-arylpiperazinyl-N'-propylamino derivatives of heteroaryl amides as functional uroselective alpha 1-adrenoceptor antagonists” (J Med Chem, 1997):
pKi: −log10 of the molar value.

Tests used:
[1] = target: T1, Alpha-1A adrenergic receptor (Oryctolagus cuniculus, UniProt O02824); test: Antagonistic activity against alpha 1A/1L receptor was assessed in a rabbit bladder neck functional assay; conditions: read-out: pA2 (converted)
T1 sequence (O02824 whole entry): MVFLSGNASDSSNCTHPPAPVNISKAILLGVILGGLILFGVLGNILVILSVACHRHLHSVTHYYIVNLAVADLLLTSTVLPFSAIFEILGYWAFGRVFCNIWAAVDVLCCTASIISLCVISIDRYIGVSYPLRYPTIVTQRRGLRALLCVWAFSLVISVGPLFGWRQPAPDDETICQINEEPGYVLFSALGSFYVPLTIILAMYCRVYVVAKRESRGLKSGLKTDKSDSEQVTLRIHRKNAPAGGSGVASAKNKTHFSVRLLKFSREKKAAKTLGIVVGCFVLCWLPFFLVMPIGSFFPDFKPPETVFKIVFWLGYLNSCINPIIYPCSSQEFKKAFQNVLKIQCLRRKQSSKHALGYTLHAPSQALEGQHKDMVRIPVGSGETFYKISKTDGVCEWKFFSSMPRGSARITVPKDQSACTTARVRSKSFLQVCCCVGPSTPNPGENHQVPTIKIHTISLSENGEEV

[2] = target: T2, Alpha-1D adrenergic receptor (Rattus norvegicus, UniProt P23944); test: Antagonistic activity against rat aorta for affinity estimates representative of the Alpha-1D adrenergic receptor; type: functional, tissue-based; conditions: read-out: pA2 (converted)
T2 sequence (P23944 whole entry): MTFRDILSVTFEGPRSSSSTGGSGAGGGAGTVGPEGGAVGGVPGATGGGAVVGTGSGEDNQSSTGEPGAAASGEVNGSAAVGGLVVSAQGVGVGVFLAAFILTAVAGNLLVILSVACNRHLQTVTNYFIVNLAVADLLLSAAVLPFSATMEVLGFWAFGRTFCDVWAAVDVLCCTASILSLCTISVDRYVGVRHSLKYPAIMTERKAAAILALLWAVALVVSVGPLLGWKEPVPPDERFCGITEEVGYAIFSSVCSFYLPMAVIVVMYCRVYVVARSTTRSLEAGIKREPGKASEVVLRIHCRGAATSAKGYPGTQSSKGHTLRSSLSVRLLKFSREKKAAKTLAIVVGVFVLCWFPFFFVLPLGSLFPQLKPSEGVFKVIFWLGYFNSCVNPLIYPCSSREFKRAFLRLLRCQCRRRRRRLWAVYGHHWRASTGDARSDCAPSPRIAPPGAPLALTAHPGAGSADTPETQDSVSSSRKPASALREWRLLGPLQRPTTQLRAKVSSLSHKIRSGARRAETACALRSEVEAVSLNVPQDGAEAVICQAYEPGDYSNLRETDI
How it was run: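 Isolated smooth-muscle tissue with cumulative norepinephrine concentration–effect curves (rat aorta, human lower urinary tract). Affinity obtained by full Schild regression for some antagonists. […] Competitive, reversible interaction at a single subtype assumed.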

[3] = target: T3, Alpha-1A adrenergic receptor (Bos taurus, UniProt P18130); test: In vitro for the displacement of [3H]prazosin binding to bovine Alpha-1A adrenergic receptor
T3 sequence (P18130 whole entry): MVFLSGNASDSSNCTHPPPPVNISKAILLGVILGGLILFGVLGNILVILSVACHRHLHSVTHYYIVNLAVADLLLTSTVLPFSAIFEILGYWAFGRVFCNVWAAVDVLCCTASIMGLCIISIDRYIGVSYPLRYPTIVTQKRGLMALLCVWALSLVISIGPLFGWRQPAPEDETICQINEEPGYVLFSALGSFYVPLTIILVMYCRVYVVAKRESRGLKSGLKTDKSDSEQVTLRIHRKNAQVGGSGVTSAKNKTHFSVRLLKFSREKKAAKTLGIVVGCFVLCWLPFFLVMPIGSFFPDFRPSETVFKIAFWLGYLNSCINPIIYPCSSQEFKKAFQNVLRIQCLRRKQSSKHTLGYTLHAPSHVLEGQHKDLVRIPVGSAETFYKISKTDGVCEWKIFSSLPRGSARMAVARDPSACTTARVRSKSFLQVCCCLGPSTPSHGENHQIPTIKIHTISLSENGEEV

Row | Kb [1] | Kb [2] | pKi [3] | SMILES
1 | 0.631 nM | 31.6 nM | – | CSc1ccccc1N1CCN(CCCNc2ncccc2C(=O)N(C)C)CC1
2 | 0.316 nM | 25.1 nM | – | CN(C)C(=O)c1cccnc1NCCCN1CCN(c2ccccc2-c2ncco2)CC1
3 | 0.398 nM | 63.1 nM | – | CC(C)c1ccccc1N1CCN(CCCNc2ncccc2C(=O)N(C)C)CC1
4 | 3.98 nM | 50.1 nM | – | COc1ccccc1N1CCN(CCCNc2ncncc2C(=O)N(C)C)CC1
5 | 2 nM | 12.6 nM | – | COc1ccccc1N1CCN(CCCSc2ccccc2C(=O)N(C)C)CC1
6 | – | 15.8 nM | 8.50 | CCOc1ccccc1OCCNC1CCN(c2ncccc2C(=O)N(C)C)CC1
7 | 2 nM | 10 nM | 9.10 | Cc1ccccc1N1CCN(CCCNc2ncccc2C(=O)N(C)C)CC1
8 | 31.6 nM | 10 nM | – | COc1ccccc1N1CCN(CCCNc2ccccc2C(=O)c2ccccc2)CC1
9 | 31.6 nM | 1000 nM | – | COc1ccc(N2CCN(CCCNc3ncccc3C(=O)N(C)C)CC2)c(OC)c1
10 | – | 10 nM | 9.90 | COc1ccccc1N1CCN(CCCNc2ncccc2C(N)=O)CC1
11 | 3.98 nM | 100 nM | – | CN(C)C(=O)c1cnc2ccccc2c1NCCCN1CCN(c2ccccc2OCC(F)(F)F)CC1
12 | 6.31 nM | – | 9.10 | Cc1ccc(N(CC2=NCCN2)c2cccc(O)c2)cc1 [PHENTOLAMINE]
13 | – | 6.31 nM | 9.40 | COc1ccccc1N1CCN(CCCNc2ncccc2C(=O)C(C)(C)C)CC1
14 | 0.794 nM | 126 nM | – | CN(C)C(=O)c1cnc2c(Cl)cccc2c1NCCCN1CCN(c2ccccc2OCC(F)(F)F)CC1
15 | 0.794 nM | 20 nM | – | COc1ccccc1N1CCN(CCCNc2ncc(C#N)cc2C(=O)N(C)C)CC1
16 | 2 nM | 10 nM | – | CN(C)C(=O)c1cccnc1NCCCN1CCN(c2ccccc2C#N)CC1
17 | 3.98 nM | 31.6 nM | – | COc1ccccc1N1CCN(CCCOc2ccccc2C(=O)N(C)C)CC1
18 | 20 nM | – | 8.60 | COc1cc2nc(N3CCN(C(=O)C4CCCO4)CC3)nc(N)c2cc1OC (racemic) [TERAZOSIN]
19 | 0.501 nM | 158 nM | – | COc1cc(F)ccc1N1CCN(CCCNc2c(C(=O)N(C)C)cnc3c(C(N)=O)cccc23)CC1
20 | 6.31 nM | 15.8 nM | 8.70 | CN(C)C(=O)c1cccnc1NCCCN1CCN(c2ccccc2)CC1

Row | Kb [1] | Kb [2] | pKi [3] | SMILES
21 | 0.631 nM | 100 nM | – | COc1cc(F)ccc1N1CCN(CCCNc2c(C(=O)N(C)C)c[nH]c3ccn[n+]2-3)CC1
22 | 3.16 nM | 100 nM | – | CN(C)C(=O)c1cccnc1NCCCN1CCN(c2ccccc2OC(F)(F)F)CC1
23 | 12.6 nM | 79.4 nM | – | COc1cc(O)ccc1N1CCN(CCCNc2ncccc2C(=O)N(C)C)CC1
24 | 0.501 nM | 2 nM | – | COc1ccccc1N1CCN(CCCNc2ncccc2C(=O)C2CC2)CC1
25 | 0.1 nM | 3.98 nM | – | CNC(=O)c1cnc2c(c(C)nn2C)c1NCCCN1CCN(c2ccccc2OCC(F)(F)F)CC1
26 | 1.26 nM | 398 nM | – | COc1cc(F)ccc1N1CCN(CCCNc2c(C(=O)N(C)C)cnc3c(C#N)cccc23)CC1
27 | 0.501 nM | 7.94 nM | – | CCOc1ccccc1N1CCN(CCCNc2ncccc2C(=O)N(C)C)CC1
28 | 0.02 nM | 12.6 nM | – | Cc1ccc(N2CCN(CCCNc3ncccc3C(=O)N(C)C)CC2)c(-n2cccc2)c1
29 | 12.6 nM | 316 nM | – | CN(C)C(=O)c1cccnc1NCCCN1CCN(c2ccccc2C(F)(F)F)CC1
30 | 1.26 nM | 631 nM | – | COc1cc(F)ccc1N1CCN(CCCNc2c(C(=O)N(C)C)cnc3nc(C)ccc23)CC1
31 | 3.16 nM | 63.1 nM | – | COc1ccccc1N1CCN(CCCNc2cccc(C)c2C(=O)N(C)C)CC1
32 | – | – | 8.10 | Cc1cccc(C)c1N1CCN(CCCNc2ncccc2C(=O)N(C)C)CC1
33 | 6.31 nM | 79.4 nM | – | CN(C)C(=O)c1cccnc1NCCCN1CCN(c2ccccc2Cc2ccccc2)CC1
34 | 20 nM | 2510 nM | – | CN(C)C(=O)c1cccnc1N1CCC(NCCOc2ccccc2-c2cncnc2)CC1
35 | – | 50.1 nM | 9.10 | CN(C)C(=O)c1cccnc1NCCCN1CCN(c2ccccc2OCC(C)(C)C)CC1
36 | 1.58 nM | 63.1 nM | 8.80 | CN(C)C(=O)c1cccnc1N1CCC(NCCOc2ccccc2OCC(F)(F)F)CC1
37 | 0.794 nM | 39.8 nM | – | COc1cc(C)ccc1N1CCN(CCCNc2ncccc2C(=O)N(C)C)CC1
38 | 0.631 nM | 79.4 nM | – | COc1cc(F)ccc1N1CCN(CCCNc2c(C(=O)N(C)C)cnc3c2nc(C)n3C)CC1
39 | 0.794 nM | 158 nM | – | COc1cc(F)ccc1N1CCN(CCCNc2c(C(=O)N(C)C)c[nH]c3c(Cl)cn[n+]2-3)CC1
40 | 3.98 nM | – | 9.30 | COc1ccccc1N1CCN(CCCNc2c(C)c(=O)n(C)c(=O)n2C)CC1

Row | Kb [1] | Kb [2] | pKi [3] | SMILES
41 | 0.2 nM | 31.6 nM | – | CCCc1ccccc1N1CCN(CCCNc2ncccc2C(=O)N(C)C)CC1
42 | 200 nM | – | – | Cc1cnccc1N1CCN(CCCNc2ncccc2C(=O)N(C)C)CC1
43 | 1 nM | 15.8 nM | 9.40 | COc1ccccc1N1CCN(CCCNc2ccccc2C(=O)N(C)C)CC1
44 | 0.1 nM | 15.8 nM | – | CN(C)C(=O)c1cccnc1NCCCN1CCN(c2ccccc2OCC(F)(F)F)CC1
45 | 7.94 nM | 316 nM | – | COc1cc(F)ccc1N1CCN(CCCNc2c(C(=O)N(C)C)cnc3c(C)cccc23)CC1
46 | – | 251 nM | 8.80 | COc1ccccc1N1CCN(CCCNc2ccncc2C(=O)N(C(C)C)C(C)C)CC1
47 | 12.6 nM | 50.1 nM | 9.10 | COc1ccccc1N1CCN(CCCNc2ccncc2C(=O)N(C)C)CC1
48 | – | 20 nM | 9.10 | COc1ccccc1N1CCN(CCCNc2ncccc2C(=O)N2CCCC2)CC1
49 | 2.51 nM | 63.1 nM | – | CN(C)C(=O)c1cnc2c(c(C(C)(C)C)nn2C)c1NCCCN1CCN(c2ccccc2OCC(F)(F)F)CC1
50 | 5.01 nM | 63.1 nM | – | CN(C)C(=O)c1cccnc1NCCCN1CCN(c2ccccc2O)CC1
51 | 0.158 nM | 10 nM | 10.10 | CN(C)C(=O)c1cccnc1NCCCN1CCN(c2ccccc2OCC2CC2)CC1
52 | 2 nM | 10 nM | – | COc1ccccc1N1CCN(CCCNc2ncc(O)cc2C(=O)N(C)C)CC1
53 | 0.501 nM | 20 nM | – | COc1ccccc1N1CCN(CCCNc2ccc(C)cc2C(=O)N(C)C)CC1
54 | – | 63.1 nM | 8.80 | COc1ccccc1N1CCN(CCC(=O)Nc2ccccc2C(=O)N(C)C)CC1
55 | 25.1 nM | 31.6 nM | – | COc1ccccc1N1CCN(CCCNc2ccc(C(=O)N(C)C)cn2)CC1
56 | 1.58 nM | 79.4 nM | – | Cc1noc2ncc(C(=O)N(C)C)c(NCCCN3CCN(c4ccccc4OCC(F)(F)F)CC3)c12
57 | 10 nM | 39.8 nM | 8.80 | COc1ccccc1N1CCN(CCCNc2nc(C)cc(C)c2C(N)=O)CC1
58 | 0.631 nM | 63.1 nM | – | CN(C)C(=O)c1cccnc1NCCCN1CCN(c2ccccc2C2CC2)CC1
59 | 0.126 nM | 200 nM | – | Cc1nn(C)c2ncc(C(=O)N(C)C)c(NCCCN3CCN(c4ccc(F)cc4-c4ncco4)CC3)c12
60 | 1 nM | 3.16 nM | – | CNC(=O)c1cccnc1NCCCN1CCN(c2ccccc2OC)CC1

Row | SMILES | Kb [1] | Kb [2] | pKi [3]
61 | CC(C)(Cc1c[nH]c2ccc(Cl)cc12)NCCOc1ccccc1OCC1CC1 | 50.1 nM | – | 9.10
